Measurements published in ChEMBL document CHEMBL4270578, “Synthesis and cytotoxic studies of novel 5-phenylisatin derivatives and their anti-migration and anti-angiogenic evaluation” (Eur J Med Chem, 2018).
Active and inactive are the calls of the source. No cut-off for these calls is given here.

Key:
[1] = system: K562; test: Antiproliferative activity against human K562 cells after 48 hrs by MTT assay; type: functional, cell-based; details: K562, 48 h
Method in brief: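 MTT assay on K562 cells (RPMI-1640, 10% FBS) plated at 5 × 10^4 cells/ml for 2 h, then exposed to 10–100,000 nM compound for 48 h. MTT (5 mg/mL stock) added for 4 h before absorbance read. Viability normalized to DMSO controls (100%); IC50 from nonlinear regression, three independent assays.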

[2] = system: HepG2; test: Antiproliferative activity against human HepG2 cells after 48 hrs by MTT assay; type: functional, cell-based; details: HepG2, 48 h
[3] = system: HUVEC; test: Cytotoxicity against HUVEC after 48 hrs by MTT assay; type: cell-based; details: Homo sapiens
[4] = system: K562; test: Induction of morphological changes in human K562 cells assessed as cell shrinkage at 30 nM after 24 hrs; type: functional, cell-based
Method in brief: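 K562 cells kept in RPMI-1640 with 10% FBS, 2.05 mM glutamine and penicillin/streptomycin at 37 °C, 5% CO2. Exposed to 30 nM drug alongside DMSO-treated controls. Cell morphology examined by microscopy.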

[5] = system: K562; test: Induction of apoptosis in human K562 cells assessed as viable cells at 30 nM after 6 hrs by Annexin V-FITC/propidium iodide staining-based flow cytometric analysis (reference value: 95.8%); type: functional; details: K562, 6 h, read-out: Activity
[6] = system: K562; test: Induction of apoptosis in human K562 cells assessed as late apoptotic cells at 30 nM after 6 hrs by Annexin V-FITC/propidium iodide staining-based flow cytometric analysis (reference value: 2.2%); type: functional
[7] = system: K562; test: Induction of apoptosis in human K562 cells assessed as viable cells at 30 nM after 12 hrs by Annexin V-FITC/propidium iodide staining-based flow cytometric analysis (reference value: 95.8%); type: functional; details: K562, 12 h, read-out: Activity
[8] = system: K562; test: Induction of apoptosis in human K562 cells assessed as late apoptotic cells at 30 nM after 12 hrs by Annexin V-FITC/propidium iodide staining-based flow cytometric analysis (reference value: 2.2%); type: functional
[9] = system: K562; test: Induction of apoptosis in human K562 cells assessed as early apoptotic cells at 30 nM after 48 hrs by Annexin V-FITC/propidium iodide staining-based flow cytometric analysis (reference value: 1.9%); type: functional
[10] = system: K562; test: Induction of apoptosis in human K562 cells assessed as viable cells at 300 nM after 12 hrs by Annexin V-FITC/propidium iodide staining-based flow cytometric analysis (reference value: 95.6%); type: functional; details: K562, 12 h, read-out: Activity
[11] = system: K562; test: Induction of apoptosis in human K562 cells assessed as early apoptotic cells at 300 nM after 24 hrs by Annexin V-FITC/propidium iodide staining-based flow cytometric analysis (reference value: 2.2%); type: functional
[12] = system: K562; test: Induction of apoptosis in human K562 cells assessed as late apoptotic cells at 300 nM after 48 hrs by Annexin V-FITC/propidium iodide staining-based flow cytometric analysis (reference value: 2.1%); type: functional
[13] = system: HUVEC; test: Antiangiogenic activity against HUVEC assessed as inhibition of tube formation after 12 hrs by microscopic analysis; type: functional, cell-based; details: Homo sapiens
Method in brief: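 Matrigel (13.9 mg/mL) polymerized 30 min at 37 °C. HUVECs (1 × 10^5 cells/well) in Ham's F-12 + 10% FBS plated on the gel; after 40 min, DMSO or compound (10, 30, 100 nM) added. Incubated 12 h at 37 °C, 5% CO2; capillary-like tube formation photographed by microscopy.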

## COc1ccc(CN2C(=O)C(=O)c3cc(-c4ccc(OC)cc4)ccc32)cc1
[1]
  IC50: 30 nM
[2]
  IC50: 50 nM
[3]
  IC50: 920 nM
[4]
  Activity: Active
[5]
  viability at 0.03 µM: 94.4%
[6]
  Activity: 3.3%
[7]
  viability at 0.03 µM: 92.8%
[8]
  Activity: 4%
[9]
  Activity: 22.3%
[10]
  viability at 0.3 µM: 88.1%
[11]
  Activity: 12.4%
[12]
  Activity: 10%
[13]
  Activity: Dose-dependent effect
